# How the values were obtained:
# HEK-Blue™ hTLR4 cells = assay: MTT cell viability, HEK-Blue hTLR4 cells; assay type: cell-based, human; details: n ≥ 3
# Summary of the method: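 MTT colourimetric viability assay. HEK-Blue hTLR4 cells (high-glucose DMEM, 10% FBS, normocin) seeded at 5 × 10^4/well. RAW264.7 cells seeded at 2 × 10^5/well. Both grown overnight before exposure to test compound.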
# [1] = test system: TLR4 (HEK-Blue™ hTLR4 cells); assay: SEAP activity assay; assay type: cell-based, human; details: LPS-stimulated; absorbance at 620 nm; n ≥ 3
# Summary of the method: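 Seeded at 2 × 10^5/well (24-well) and grown overnight, then treated with a range of test-compound concentrations with or without LPS. Supernatants heat-treated at 65 °C for 10 min. SEAP (NF-κB reporter) detected with HEK-Blue detection medium.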
# TLR4 [2] = assay: Cytokine ELISA, LPS-stimulated RAW264.7 cells; assay type: cell-based, murine; details: n ≥ 3
# Summary of the method: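 Murine macrophages seeded at 2 × 10^5/well (96-well) or 5 × 10^5/well (24-well) and grown overnight, then treated with test compound and LPS. After 24 h treatment, secreted IFN-β was measured by pre-coated mouse IFN-β ELISA. Mouse IL-6 and mouse TNF-α were measured by ELISA kits.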
# [3] = test system: TNFR-mediated NLRP3 inflammasome; assay: NLRP3 inflammasome activation, IL-1β secretion, TNF-α-primed THP-1 cells; assay type: cell-based; details: THP-1 primed with recombinant human TNF-α, activated with Nigericin
# TLR4 [4] = assay: NO secretion assay, LPS-stimulated RAW264.7 cells; assay type: cell-based, murine; details: absorbance at 550 nm
# Summary of the method: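 RAW264.7 cells seeded at 2 × 10^5/well in 96-well format and grown overnight. After treatment with test compound and LPS, nitric oxide in the culture medium was quantified with a colourimetric NO detection kit.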
# TLR2/6 = assay: TNF-α secretion, FSL-1-stimulated RAW264.7 cells; assay type: cell-based, murine; details: TIP3 at 50 μM
# Summary of the method: (§1)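 RAW264.7 cells seeded at 2 × 10^5/well (96-well) or 5 × 10^5/well (24-well), grown overnight, then treated with test compound. Stimulus: poly(I:C), CpG-ODN (15), FSL-1 (16) or R848 (17). Supernatant cytokines read after 24 h by mouse ELISA kits (IFN-β, IL-6, TNF-α). Cells kept at 37 °C, 5% CO2.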
# TLR9 = assay: TNF-α secretion, CpG-ODN-stimulated RAW264.7 cells; assay type: cell-based, murine; details: TIP3 at 50 μM
# Summary of the method: as §1
# TLR3 [5] = assay: Cytokine ELISA, poly; assay type: cell-based, murine; details: 24 h
# Summary of the method: as §1
# TLR4 [6] = assay: Western blot, LPS-stimulated hPBMCs; assay type: cell-based, human
# Summary of the method: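 Total protein extracted with M-PER reagent and quantified by BCA. Membranes incubated with primary antibodies overnight at 4 °C, washed in PBS/0·1% Tween 20, then HRP-conjugated secondary (1:1000) for 2 h. Bands detected by enhanced chemiluminescence, with β-actin as loading reference.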
# TLR4 [7] = assay: Quantitative RT-PCR, LPS-stimulated THP-1 cells; assay type: cell-based, human; details: TIP3 50 μM 1 h, then LPS 4 h; normalized to GAPDH
# Summary of the method: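 THP-1 cells pretreated with test compound (50 μM) for 1 h, then LPS (100 ng/ml) added for 4 h. Total RNA extracted with TRIzol and cDNA synthesised. SYBR Green qPCR run with primers for IL-1β, IL-6, IL-8, TNF-α, with β-actin and GAPDH as references. Relative expression calculated by the ΔΔCt method.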
# TLR3 [8] = assay: Cytokine ELISA, poly; assay type: cell-based, mouse; details: mBMDMs, poly(I:C)
# Summary of the method: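 Bone marrow flushed from femurs and tibiae of C57BL/6J mice (6–7 weeks). Cultured in DMEM/10% FBS with M-CSF (25 ng/ml) for 3–4 days, detached with trypsin-EDTA, replated, and used 24 h later. Seeded and grown overnight, stimulated with poly(I:C) plus test compound. Secreted IFN-β measured after 24 h by mouse IFN-β ELISA.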
# TLR4 [9] = assay: NO secretion assay, LPS-stimulated mBMDMs; assay type: cell-based, mouse
# Summary of the method: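 Bone marrow macrophages from C57BL/6J femurs/tibiae, differentiated with M-CSF (25 ng/ml) for 3–4 days and replated 24 h before use. Seeded at 2 × 10^5/well, grown overnight. Pretreated with test compound for 1 h, then co-treated with LPS. Extracellular NO in supernatant measured with a nitric oxide detection kit by absorbance at 550 nm.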
# TLR4 [10] = assay: Cytokine ELISA, LPS-stimulated hMNCs; assay type: cell-based, human
# Summary of the method: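 Commercial human mononuclear cells kept in RPMI 1640 (2·05 mM L-glutamine, 10% FBS, penicillin/streptomycin). Seeded at 2 × 10^5/well and grown overnight. Stimulated with LPS or poly(I:C) alongside test compound. After 24 h, supernatant IL-6 and TNF-α measured by human sandwich ELISA.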
# CIA mice = assay: Micro-CT and histology of knee joints, CIA model; assay type: in vivo, mouse (DBA/1 J)
# Summary of the method: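 DBA/1J collagen-induced arthritis mice, dosed i.p. daily from day 22. Knee bone samples fixed in 10% formalin and scanned by in vivo micro-CT. Bone mineral density measured at 1 mm below the top of the tibia within a set region of interest. Joint sections stained with H&E and examined for synovial hyperplasia, pannus, immune-cell infiltration and joint-space narrowing.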
# [11] = test system: mice with IMQ-induced psoriasis-like disease; assay: Imiquimod; assay type: in vivo, mouse (C57BL/6)
# Summary of the method: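 C57BL/6 mice (6–7 weeks, specific-pathogen-free) given 62·5 mg of 5% imiquimod cream topically for 5 consecutive days; controls left untreated. Test compound (10 or 50 nmol/g) or PBS given daily, and methotrexate (10 μg/g) as reference, all starting 1 day before the cream. Mice killed after 5 days. Back-skin severity scored on a PASI-based scale.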
sequence,measurement,setting,value
DYDVCVCH [TIP3],cell viability / cytotoxicity,HEK-Blue™ hTLR4 cells; 12·5 to 50 μM,did not show any significant cytotoxicity
same,cell viability / cytotoxicity,"HEK-Blue™ hTLR4 cells; high concentration, 100 μM",slight cytotoxicity
same,inhibition of LPS-induced SEAP activity (NF-κB),[1],hampered the LPS-induced SEAP activity in a dose-dependent manner
same,LPS-induced IFN-α secretion,TLR4 [2],significantly prevented in vitro production of proinflammatory cytokines (TNF-α and IL-6) and IFN-α and -β in a dose-dependent manner
same,LPS-induced IFN-β secretion,TLR4 [2],significantly prevented in vitro production of proinflammatory cytokines (TNF-α and IL-6) and IFN-α and -β in a dose-dependent manner
same,LPS-induced IL-6 secretion,TLR4 [2],significantly prevented in vitro production of proinflammatory cytokines (TNF-α and IL-6) and IFN-α and -β in a dose-dependent manner
same,LPS-induced TNF-α secretion,TLR4 [2],significantly prevented in vitro production of proinflammatory cytokines (TNF-α and IL-6) and IFN-α and -β in a dose-dependent manner
same,IL-1β secretion,[3],not in the TNF-α-primed cells
same,LPS-induced extracellular NO secretion,TLR4 [4],represses the LPS-induced extracellular secretion of NO
same,TNF-α secretion mediated by TLR2/6,TLR2/6,somewhat weak inhibition
same,TNF-α secretion mediated by TLR9,TLR9,somewhat weak inhibition
same,poly(I:C)-induced IFN-α secretion,TLR3 [5],also inhibited
same,poly(I:C)-induced IFN-β secretion,TLR3 [5],also inhibited
same,poly(I:C)-induced IL-6 secretion,TLR3 [5],also inhibited
same,TLR3-mediated TNF-α secretion,TLR3 [5]; poly(I:C),significantly diminished the TLR3-mediated TNF-α secretion in a dose-dependent manner
same,activation of ATF3,TLR4 [6],hindered the activation of NF-κB and ATF3
same,activation of NF-κB,TLR4 [6],hindered the activation of NF-κB
same,phosphorylation of ERK,TLR4 [6],"inhibited the phosphorylation of MAPKs, including ERK, JNK, and p38"
same,phosphorylation of IRF3,TLR4 [6],hindered the activation of NF-κB and ATF3 and the phosphorylation of IRF3
same,phosphorylation of JNK,TLR4 [6],"inhibited the phosphorylation of MAPKs, including ERK, JNK, and p38"
same,phosphorylation of p38,TLR4 [6],"inhibited the phosphorylation of MAPKs, including ERK, JNK, and p38"
same,IL-1β mRNA expression,TLR4 [7],inhibited LPS-induced mRNA expression
same,IL-6 mRNA expression,TLR4 [7],inhibited LPS-induced mRNA expression
same,IL-8 mRNA expression,TLR4 [7],inhibited LPS-induced mRNA expression of these cytokines and of IL-8
same,TNF-α mRNA expression,TLR4 [7],inhibited LPS-induced mRNA expression
same,TLR3-mediated IFN-β secretion,TLR3 [8],suppressed
same,LPS-induced extracellular NO,TLR4 [9],significant reduction
same,TLR4-mediated IL-6 secretion,TLR4 [10],significantly inhibited
same,TLR4-mediated TNF-α secretion,TLR4 [10],significantly inhibited
same,bone destruction recovery (knee joint),"CIA mice; TIP3 10 nmol/g, micro-CT",remarkable recovery from the bone destruction
same,inflammation score,"CIA mice; TIP3-treated CIA mice, Fig. 4j synovial hyperplasia score",significantly lower inflammation score
same,synovial hyperplasia score,CIA mice; prolonged TIP3 treatment,substantially reduces inflammation
same,effect relative to MTX,[11]; TIP3 10 nmol/g vs MTX 10 μg/g,relatively weaker effect than did the MTX-treated group
same,spleen weight,[11]; TIP3 50 nmol/g i.p.,significantly decreasing the spleen weight (almost to the weight of normal murine spleen)
same,body weight,"[11]; TIP3 50 nmol/g i.p., vs MTX and TIP3 10 nmol/g",underwent a weight loss as compared to the MTX- and TIP3 (10 nmol/g)-treated groups
same,inflammation severity of back skin,[11]; TIP3 10 or 50 nmol/g daily,reversal of inflammation severity
same,PASI score,[11]; TIP3 10 or 50 nmol/g i.p.,did not significantly reduce the PASI score starting from day 2
same,splenomegaly,[11]; TIP3 10 or 50 nmol/g i.p.,remarkably prevented splenomegaly in a dose-dependent manner
